Bioassay records as filed in PubChem.
This is a sample that favours compounds with a hit; in the whole collection about 5.2% have one here.
core dimer inh – inhibitors of HCV core protein dimerization, primary screen, biochemical, TR-FRET, high-throughput | inhibition, % at 5 µM | AID 1899, 2009 | 300,000 compounds, 0.33% hits | TR-FRET GST/Flag-core106 dimerization, 1536-well;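 active means inhibition above the mean of all tested compounds plus 3 SD, set per screening campaign, cut at about 45% in these data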
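Assay system: Tagged HCV core106 pair (GST and Flag) | Buffer or medium: KF-containing HEPES buffer, pH 7.45, DTT, CHAPS, BSA | Also added: Eu donor and XL665 acceptor anti-tag antibodies | Dosing: One concentration, 5 µM, in 0.5% DMSO | Timing: 4 h at 22.5 °C | Technique: TR-FRET 671 and 617 nm emission | Repeats: Singlicate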
ALR inh – inhibitors of human ALR sulfhydryl oxidase, primary screen, biochemical, H2O2 detection, HRP-luminol luminescence, single point. inhibition, % (test concentration not listed). purified ALR, DTT oxidation. 290,000 compounds, 3.8% hits. FAD-linked sulfhydryl oxidase ALR (Homo sapiens), P55789;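 active means mean replicate inhibition above about 79%, with every replicate also reaching it, limit read from the data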
Target sequence (P55789 whole entry, looked up): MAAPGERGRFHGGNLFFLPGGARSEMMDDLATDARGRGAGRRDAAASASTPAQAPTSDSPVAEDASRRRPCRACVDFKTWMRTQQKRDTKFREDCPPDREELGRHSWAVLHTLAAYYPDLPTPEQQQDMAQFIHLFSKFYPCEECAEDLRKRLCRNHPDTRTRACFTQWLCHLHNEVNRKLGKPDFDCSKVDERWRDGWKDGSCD
EBNA-1 inh – EBNA-1 DNA-binding inhibitors, primary screen, biochemical, fluorescence polarization | AID 1950, 2009 | 300,000 compounds, 0.34% hits | inhibition, % at 14.8 µM; in the data active means inhibition above about 28%
ZTA DNA inh – blocks Epstein-Barr virus ZTA, an EBNA-1 counter-screen; 320,000 compounds, 0.15% hits; ZTA-DNA binding, fluorescence polarization; inhibition, % at 11 µM; in the data active means inhibition above about 33%
Target sequence (P03206 whole entry, looked up): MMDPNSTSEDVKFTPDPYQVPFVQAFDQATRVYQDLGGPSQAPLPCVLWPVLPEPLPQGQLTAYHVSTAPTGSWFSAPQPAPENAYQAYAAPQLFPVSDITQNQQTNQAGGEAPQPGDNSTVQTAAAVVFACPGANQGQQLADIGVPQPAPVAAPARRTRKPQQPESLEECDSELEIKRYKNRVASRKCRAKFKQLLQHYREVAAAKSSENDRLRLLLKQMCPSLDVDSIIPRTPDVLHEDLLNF
PfM18AAP inh – PfM18AAP inhibitors, malaria aminopeptidase, primary screen, biochemical, QFRET, recombinant enzyme; H-Glu-NHMec fluorogenic cleavage; 290,000 compounds, 1.2% hits; M18 aspartyl aminopeptidase (Plasmodium falciparum 3D7); inhibition, % at 7.35 µM;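 active means inhibition above the campaign mean inhibition over all tested compounds plus 3 SD, cut at about 28% in these data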
NS3 helicase inh – inhibitors of HCV NS3 helicase, primary screen, biochemical, Cy5 molecular beacon fluorescence. 290,000 compounds, 0.56% hits. inhibition, % at 10.9 µM. NS3 helicase DNA unwinding;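 active means inhibition above the mean of all tested compounds plus 3 SD, set per campaign, cut at about 35% in these data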
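System: HCV NS3 helicase fragment; control set: DMSO and thioflavine S; technique: Cy5 fluorescence at 0 and 60 min, beacon hairpin quenching; reagent: beacon DNA duplex substrate plus ATP; replicates: singlicate; schedule: 1 h reaction at 25 °C, ATP-initiated; medium: MOPS buffer pH 6.5 with MgCl2, DTT, Tween20, BSA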
Hits are given with their value; - = inactive; . = no result shown.

SMILES	core dimer inh	ALR inh	EBNA-1 inh	ZTA DNA inh	PfM18AAP inh	NS3 helicase inh
O=C(CCc1nnc2ccc(NCc3ccco3)nn12)Nc1ccccn1	-	-	-	-	-	-
O=C(CCNC(=O)N1CCn2c1nc1ccccc12)NCc1ccccc1	-	.	-	-	-	-
COC(=O)C1CC(=O)c2sccc2C1 (stereo not drawn)	-	-	-	-	-	-
COc1ccc(-c2cc(C(=O)O)[nH]n2)cc1OC	-	-	-	-	-	-
CCN(CC)C(=O)c1[nH]cnc1C(=O)Nc1ccc(Cl)cc1	.	-	.	-	.	.
Cc1cc(C(=O)NNc2ccc(F)cc2)no1	-	99	-	-	-	-
C=CCOc1cccc(C(=O)N2CCCC(Nc3ccc4c(c3)OCCO4)C2)c1 (stereo not drawn)	-	91.2	-	-	-	-
CC(=O)c1sc(NC(=O)COc2ccc([N+](=O)[O-])cc2)nc1C	-	-	-	-	-	-
COc1ccc(N2Cc3cccc(C(=O)NC(C)CCc4ccco4)c3C2=O)cc1 (stereo not drawn)	62.8	98.5	-	-	-	-
CCCOc1ccc(/C=N/NC(=O)CSc2ccccn2)cc1OC	-	.	-	-	-	-
CCC(c1nnnn1Cc1ccc2c(c1)OCO2)N1CCN(c2ccccc2)CC1 (stereo not drawn)	-	90.1	-	-	-	-
O=C(Nc1cccc(C(=O)N2CCN(c3ccccc3)CC2)c1)c1ccco1	-	-	-	-	-	-
COc1ccc(-c2cn[nH]c2-c2ccc(OCC(=O)NN)cc2O)cc1	.	78.2	.	.	-	-
CC1(C)Oc2cc3oc(-c4cc(O)cc(O)c4)cc3cc2CC1O (stereo not drawn)	-	99	-	-	.	.
Cc1cc(=O)[nH]c(SCC(=O)Nc2ccc(N3CCCCC3)cc2)n1	.	92	.	.	.	.
COc1cc(C(=O)N2CCCN(C)CC2)cc(OC)c1C	-	-	-	-	-	-
Cc1cccc2c(N)c3c(nc12)N(C)CC3	-	-	-	-	31	-
CS(=O)(=O)N1CCN(c2ccc(NC(=O)C(c3ccccc3)c3ccccc3)cc2)CC1	-	-	-	-	-	-
Cc1ccc(C(=O)NC2CC(C)(C)NC(C)(C)C2)cc1C	-	99	-	-	-	-
c1ccc(-n2nnc(-c3nccs3)n2)cc1	-	94	-	-	.	.
Cc1cccc(C)c1OCc1nnc(SCC(=O)Nc2nccs2)o1	-	-	-	-	28	-
c1ccc(Cn2nnnc2C(c2ccccn2)N2CCN(c3ccccc3)CC2)cc1 (stereo not drawn)	-	98.5	-	-	-	-
COc1ccc(N/N=C(/C#N)S(=O)(=O)c2nsc(C)c2C#N)cc1	-	98	-	-	-	-
O=C(O)/C=C/C(=O)Nc1ccccc1C(=O)OCC(=O)c1ccc2c(c1)OCCO2	-	88	-	-	-	-
COc1ccccc1NC(=O)CSc1nnc(-c2ccccn2)n1Cc1ccco1	-	97	-	-	-	-
SMILES	core dimer inh	ALR inh	EBNA-1 inh	ZTA DNA inh	PfM18AAP inh	NS3 helicase inh
O=S(=O)(NCCSCc1ccc(Cl)cc1Cl)c1ccc2c(c1)OCCO2	-	-	-	-	-	-
Cc1ccc(N2NC(=O)/C(=C\c3cc4c(cc3[N+](=O)[O-])OCO4)C2=O)cc1C	-	94	-	-	-	-
CCOc1ccc(C2C(C(=O)c3ccc(C)o3)=C(O)C(=O)N2c2nc(C)c(C(=O)OC)s2)cc1 (stereo not drawn)	-	97	-	-	-	-
COc1ccc(/C=N/Nc2nncc3ccccc23)cc1	-	-	-	-	-	-
CCN1/C(=C/C=C/C=C/c2sc3ccccc3[n+]2CC)Sc2ccccc21	-	.	.	.	37	-
Cc1c(CCC(=O)N[C@@H](C)C(=O)O)c(=O)oc2c(C)c3oc4c(c3cc12)CCCC4	-	97	-	-	-	-
CC(=O)c1cccc(NC(=O)COC(=O)COc2ccccc2C)c1	-	-	-	-	-	-
COc1cccc(NC(=O)c2cccc(Cl)c2)c1	-	.	-	-	.	.
O=C(CN1CCN(Cc2ccccc2Cl)CC1)N/N=C/c1ccco1	-	-	-	-	-	-
O=S(=O)(c1ccc(Cl)c(NC(=S)N/N=C/c2c(F)cccc2F)c1)N1CCOCC1	-	-	-	-	-	-
Cc1ccc(C)c(-n2c(N)c(C(N)=O)sc2=S)c1	-	.	-	-	-	-
N#CC1=C(N)Oc2n[nH]c(-c3cccs3)c2C1c1ccncc1 (stereo not drawn)	-	.	-	-	-	-
O=C(CNC(=O)c1ccc(Cl)cc1Cl)OCc1cn2cc(Br)ccc2n1	.	-	.	.	.	.
Cc1ccc2nnnc(-c3ccccc3)c2c1	-	-	38	35	-	-
N=C1/C(=C\c2coc3ccc(O)cc3c2=O)C(=O)N=C2SC=CN12	-	-	-	-	49	-
CC(C)CNc1nc(N)c([N+](=O)[O-])c(NCC2CCCO2)n1 (stereo not drawn)	-	-	-	-	-	-
CCc1ccc(NC(=O)CSc2nnc(CNC(=O)c3c(F)cccc3Cl)o2)cc1	-	99	-	-	-	-
Cc1ccc2c(c1)c(C)c(C)n2CC(O)CN1CCCCC1C (stereo not drawn)	-	94.8	-	-	-	-
COc1ccccc1C(=O)NNC(=O)c1ccc(Br)cc1	-	.	-	-	-	-
Cc1c(NC(=O)CSCc2ccc(Cl)cc2Cl)cccc1C(=O)O	-	98	-	-	-	-
O=C(COc1ccc2ccccc2c1)Nc1ccc2c3c(cccc13)CC2	-	-	-	-	-	-
Cc1cc(=O)[nH]c(SCc2cccc(Br)c2)n1	-	-	-	-	-	-
Cc1ccc(C2(C)NC(=O)N(CC(=O)Nc3ccc(N4CCOCC4)cc3N3CCOCC3)C2=O)cc1 (stereo not drawn)	-	-	-	-	.	.
O=C(C(Cc1ccccc1)NS(=O)(=O)c1cccc2cccnc12)N1CCc2ccccc21 (stereo not drawn)	-	88	-	-	-	-
Fc1ccc(CNc2ccc(N3CCN(Cc4ccccc4)CC3)cc2)cc1	-	89.0	-	-	-	-
O=C(O)c1cccc(-n2cccc2C=C2C(=O)c3ccccc3C2=O)c1	-	-	-	-	-	-
COc1ccc(-c2csc(NC(=O)c3nc(-c4ccccc4)oc3C)n2)cc1	-	-	-	-	-	-
COC(=O)c1sc2cc(=O)n(-c3cccc(C(F)(F)F)c3)nc2c1O	-	-	-	-	31	-
O=C(CSc1n[nH]c(-c2ccco2)n1)Nc1ccc(Br)cc1	-	-	-	-	-	-
